Laboratory results reported in PMC7145530 (Nucleic Acids Research, 2019).

T1: ALKBH3 (Homo sapiens, UniProt Q96Q83)
T1 sequence (Q96Q83 1-286): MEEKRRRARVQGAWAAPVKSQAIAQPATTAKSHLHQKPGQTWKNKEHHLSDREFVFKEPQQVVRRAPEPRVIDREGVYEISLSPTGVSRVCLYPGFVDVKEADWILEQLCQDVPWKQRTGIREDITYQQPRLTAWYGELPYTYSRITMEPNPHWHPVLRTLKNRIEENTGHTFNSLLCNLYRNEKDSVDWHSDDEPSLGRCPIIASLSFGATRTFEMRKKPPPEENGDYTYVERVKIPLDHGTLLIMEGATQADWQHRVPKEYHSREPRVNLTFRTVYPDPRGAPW

B1: RAD51CΔ42–52 (protein)
chain: MRGKTFRFEMQRDLVSFPLSPAVRVKLVSAGFQTAEELLEVSKAEALETLQIIRRECLTNKPRYAGTSESHKKCTALELLEQEHTQGFIITFCSALDDILGGGVPLMKTTEICGAPGVGKTQLCMQLAVDVQIPECFGGVAGEAVFIDTEGSFMVDRVVDLATACIQHLQLIAEKHKGEEHRKALEDFTLDNILSHIYYFRCRDYTELLAQVYLLPDFLSEHSKVRLVIVDGIAFPFRHDLDDLSLRTRLLNGLAQQMISLANNHRLAVILTNQMTTKIDRNQALLVPALGESWGHAATIRLIFHWDRKQRLATLYKSPSQKECTVLFQIKPQGFRDTVVTSACSLQTEGSLSTRKRSRDPEEEL
modifications: left off: Gal4 activation domain, end not stated, kept

Tests used:
PC-3 cells [1] = assay: Calcein-AM viability assay, PC-3; assay type: cell-based, human; settings: MMS 400 μM, 48 h; knockdown of RAD51C, ALKBH3, or both
In short: (§1)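 PC-3 cells grown in Ham's F-12 GlutaMAX with 10% FBS at 37°C and 5% CO₂. Stable shRNA knockdown made by electroporation and 1 μg/ml puromycin selection for 30 days; the control shRNA targets luciferase. After MMS, cells were stained 30 min at 37°C with 2 μM Calcein AM in PBS and imaged by inverted fluorescence microscope. Percent MMS-induced cytotoxicity was plotted.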

NCI-H23 cells [2] = assay: Cell survival assay; assay type: cell-based, human; settings: MTT, MMS 50–400 μM, 48 h
In short: (§2)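 Stable shRNA-knockdown cells (luciferase shRNA as control) seeded at 5000 per well in triplicate. MMS (0, 50, 100, 200, 300, 400 μM) was given continuously for 48 h. Medium was then replaced with 0.5 mg/ml MTT for 4 h at 37°C in the dark, formazan solubilised and A570 read. Percent viability given as mean ± SD from four experiments.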

NCI-H23 cells [3] = assay: Calcein-AM viability assay, NCI-H23; assay type: cell-based, human; settings: MMS 400 μM, 48 h; knockdown of RAD51C, ALKBH3, or both
In short: as §1, with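 “NCI-H23” for “PC-3”, “DMEM” for “Ham's F-12 GlutaMAX”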

PC3 cells = assay: Immunofluorescence of 3meC, PC3; assay type: cell-based, human; settings: 48 h
In short: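 Stable RAD51C and/or ALKBH3 shRNA-knockdown PC3 cells were grown on chamber slides with MMS, then fixed in 4% formaldehyde (15 min, RT). DNA was denatured in 1.5 M HCl for 30 min and neutralised with sodium borate pH 8.5. Cells were permeabilised (0.1% Triton X-100), blocked (1% BSA), stained with anti-3meC overnight at 4°C, then Alexa-594 secondary, with DAPI counterstain. Signal was quantified as mean ± SE of three independent assays by Student's t-test.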

[4] = tested on: MEFs, CHO and DT40 cell lines lacking RAD51C; cancer cells lacking ALKBH3; settings: cited from earlier work
PC-3 cells [5] = assay: Cell survival assay; assay type: cell-based, human; settings: MTT, MMS 50–400 μM, 48 h
In short: as §2

GST-ALKBH3 = assay: GST pull-down of His-RAD51C constructs; assay type: binding, human; settings: 150 μg GST-ALKBH3, ∼100 μg His-protein, room temperature, 2 h; MNase
In short: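 His-RAD51C, full-length or Δ42–52, was expressed in E. coli BL21-CodonPlus(DE3)-RIL (1 mM IPTG, 16°C, 18 h) and purified on Ni-NTA. It was incubated with GST-ALKBH3 bound to glutathione beads in 25 mM Tris pH 7.5, 1 mM CaCl₂ and 500 mM NaCl, with 10 U micrococcal nuclease. In competition runs, RAD51C 42–52 or 33–41 peptide was added at 50, 250 or 500 μM. Bound protein was detected by SDS-PAGE and anti-6xHis western blot.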

ALKBH3 [6] = biological target: T1, ALKBH3; assay: Yeast two-hybrid with ALKBH3; assay type: binding; settings: strain pJ69-4A; growth on dropout plates and lacZ reporter
In short: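 Full-length ALKBH2 or ALKBH3 fused to Gal4 binding domain (pGBKT7) was co-transformed with Gal4 activation domain (pACT2) fusions of RAD51, RAD51B, RAD51C, RAD51D, XRCC2 or XRCC3, or empty vectors. Transformants were selected on SD -Leu -Trp plates at 30°C for 2–3 days, then spotted on -His (triple) or -His -Ade (quadruple) dropout plates. lacZ was scored qualitatively by X-gal filter assay.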

ALKBH3 [7] = biological target: T1, ALKBH3; assay: Co-immunoprecipitation; assay type: binding; settings: for co-immunoprecipitation of endogenous ALKBH3: NCI-H23 and PC-3, Flag-HA-RAD51C constructs
RAD51D = assay: Yeast two-hybrid with RAD51D; assay type: binding, human; settings: pGBKT7-RAD51C or pGBKT7-RAD51CΔ42-52
[8] = tested on: mutant ALKBH3 (H191A, D193A and H257A); assay: Demethylation assay with mutant ALKBH3; assay type: biochemical, human; settings: mutant ALKBH3 0.2 μM, RAD51C 4.0 μM
ALKBH3 [9] = biological target: T1, ALKBH3; assay: Demethylation assay by direct detection of formaldehyde; assay type: biochemical
RAD51 = assay: Yeast two-hybrid with RAD51; assay type: binding, human; settings: pGBKT7-RAD51C or pGBKT7-RAD51CΔ42-52
XRCC3 = assay: Yeast two-hybrid with XRCC3; assay type: binding, human; settings: pGBKT7-RAD51C or pGBKT7-RAD51CΔ42-52
ALKBH3 [10] = biological target: T1, ALKBH3; assay: Demethylation assay by dot-blot analysis, 3′-tailed DNA; assay type: biochemical; settings: ALKBH3 0.4 μM, RAD51C or RAD51CΔ42–52 8 μM, 3′-tailed DNA 8 μM, anti-3meC antibody
ALKBH3 [11] = biological target: T1, ALKBH3; assay: Steady-state; assay type: biochemical
RAD51B = assay: Yeast two-hybrid with RAD51B; assay type: binding, human; settings: pGBKT7-RAD51C or pGBKT7-RAD51CΔ42-52
NCI-H23 cells [12] = assay: Immunofluorescence of 3meC, NCI-H23; assay type: cell-based, human; settings: stable RAD51C knockdown NCI-H23, MMS 400 μM, 48 h; at least 50 cells counted
In short: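 RNAi-resistant Flag-HA-RAD51C, wild-type or Δ42–52, was electroporated into stable RAD51C-knockdown cells 24 h before MMS. Cells were fixed in formaldehyde, denatured in HCl, then co-stained for anti-HA (recombinant protein) and anti-3meC, with DAPI. Images were taken by fluorescence microscopy and signals quantified.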

[13] = combined RAD51C and ALKBH3 knockdown
[14] = stable RAD51C and ALKBH3 knockdown
[15] = HEK-293T, Flag-HA-RAD51C constructs and Myc-ALKBH3 co-expressed, anti-Flag
[16] = 3′-tailed DNA 0.6–9.6 μM, ALKBH3 0.2 μM, RAD51C or RAD51CΔ42–52 4 μM, FDH-coupled

yeast two-hybrid interaction with ALKBH3 (ALKBH3 [6]) | Molecule | pull-down by GST-ALKBH3 (GST-ALKBH3) | co-immunoprecipitation of ALKBH3 (ALKBH3 [7]; [15]) | co-immunoprecipitation of endogenous ALKBH3 (ALKBH3 [7]; anti-Flag) | yeast two-hybrid interaction with RAD51D (RAD51D) | yeast two-hybrid interaction with RAD51 (RAD51) | yeast two-hybrid interaction with XRCC3 (XRCC3) | effect on 3meC level (ALKBH3 [10]) | kcat/KM (ALKBH3 [11]; [16]) [min^-1μM^-1] | yeast two-hybrid interaction with RAD51B (RAD51B) | other results
– | COS(C)(=O)=O [MMS, methyl methanesulphonate] | – | – | – | – | – | – | – | – | – | MMS sensitivity (Calcein-AM) (PC-3 cells [1]): MMS sensitive; cell survival, combined knockdown (NCI-H23 cells [2]; [13]): severe cell survival defect; cell proliferation (NCI-H23 cells [2]; [14]): significantly affected; MMS sensitivity (Calcein-AM) (NCI-H23 cells [3]): MMS sensitive; 3meC accumulation in nucleus (PC3 cells; MMS 400 μM, ALKBH3 knockdown): a number of cells showed 3meC accumulation in the nucleus; 3meC level, effect less than ALKBH3 knockdown (PC3 cells; MMS 400 μM, RAD51C knockdown): ~50%; 3meC accumulation in nucleus (PC3 cells; MMS 400 μM, combined RAD51C and ALKBH3 knockdown): 3meC accumulation in the nucleus in a manner epistatic with ALKBH3 knockdown; 3meC signal in nucleus (PC3 cells; MMS 400 μM, control shRNA): no visible signal for 3meC were detected in the nucleus; MMS sensitivity [4]: MMS sensitivity; cell survival, combined knockdown (PC-3 cells [5]; [13]): severe cell survival defect; cell proliferation (PC-3 cells [5]; [14]): significantly affected
robust interaction | RAD51C: human RAD51 paralogue, recombinant or expressed (tag-less, His-tag or Flag-HA) | could be pulled down by GST-ALKBH3 | ALKBH3 was immunoprecipitated with RAD51C | immunoprecipitated endogenous ALKBH3 in both the cell lines | weak interaction | weak interaction | interacted strongly | reduction in the levels of 3meC in 3′-tailed DNA was higher compared to the ALKBH3 alone | 2.6 | interacted strongly | co-immunoprecipitation of ALKBH3 (ALKBH3 [7]; PC-3, endogenous proteins, anti-RAD51C antibody): ALKBH3 could indeed be immunoprecipitated with RAD51C; effect on mutant ALKBH3 activity [8]: indistinguishable from the mutant ALKBH3 alone; effect of ATP exclusion or ATP-γ-S on RAD51C stimulation (ALKBH3 [9]; ALKBH3 0.2 μM, RAD51C 4.0 μM): did not affect the results; formaldehyde release, RAD51C only (ALKBH3 [9]; RAD51C without ALKBH3): did not result in any formaldehyde release; Km (ALKBH3 [11]; [16]): 1.7 µM; Vmax (ALKBH3 [11]; 3′-tailed DNA, RAD51C 4 μM with ALKBH3 0.2 μM): increased the Vmax for ALKBH3 reaction
completely abolished | B1 | could not be pulled down by GST-ALKBH3 | not with RAD51CΔ42–52 | significantly reduced amount of endogenous ALKBH3 was immunoprecipitated | weak interaction | weak interaction | interacted strongly | could not result in any significant reduction in the levels of 3meC compared to ALKBH3 alone | 1.42 | interacted strongly | 3meC signal increase after mutant expression (PC3 cells; stable RAD51C knockdown PC3, MMS 400 μM, at least 50 cells counted): at least 50%; 3meC signal increase after mutant expression (NCI-H23 cells [12]): at least 50%
